In brackets after ≈: the same amount, converted by molar mass. Activity calls are given as the source filed them. The calls are words filed in the database; no cut-off is given here.
Tests used:
Fusobacterium nucleatum [1] = assay: Antimicrobial activity against beta lactamase-positive Fusobacterium nucleatum isolated from intra-abdominal infection and pelvic inflammatory disease patients after 48 hrs by time kill analysis; format: functional
Summary of the method: (§1)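 The MIC was read by inspecting macrodilution time-kill tubes. Vials held prereduced brucella broth with 5% laked horse blood cells, hemin 5 μg/ml and vitamin K1 1 μg/ml. Final inoculum was 10^6–10^7 CFU/ml, prepared inside the anaerobe chamber. Vials were incubated 48 h at 35°C in a shaking water bath.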

Porphyromonas gingivalis = assay: Antimicrobial activity against Porphyromonas gingivalis isolated from intra-abdominal infection and pelvic inflammatory disease patients after 48 hrs by agar dilution method; format: functional
Summary of the method: (§2)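 CLSI agar dilution on brucella blood agar supplemented with laked sheep blood, hemin and vitamin K. Inocula of about 1 × 10^5 CFU/spot were applied by Steers replicator, and plates were incubated 48 h at 35°C in an anaerobic glove box. MIC was the concentration giving marked growth reduction versus the anaerobic control plate. QC strains were included each run, and β-lactamase was detected by Cefinase disk.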

Clostridium cadaveris = assay: Antimicrobial activity against Clostridium cadaveris isolated from intra-abdominal infection and pelvic inflammatory disease patients after 48 hrs by agar dilution method; format: functional; summary of the method: as §2
Clostridioides difficile [2] = assay: Bactericidal activity against Clostridium difficile isolated from intra-abdominal infection and pelvic inflammatory disease patients assessed as bacterial killing at 2 times MIC after 48 hrs by time kill analysis; format: functional
Summary of the method: (§3)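 Macrodilution time-kill in prereduced brucella broth with 5% laked horse blood, hemin 5 μg/ml and vitamin K1 1 μg/ml, at final inoculum 10^6–10^7 CFU/ml. […] Viable counts were taken at 6, 12, 24 and 48 h on plates incubated 48 h anaerobically. 99.9% kill was taken as bactericidal.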

Prevotella intermedia [3] = assay: Antimicrobial activity against beta lactamase-positive Prevotella intermedia isolated from intra-abdominal infection and pelvic inflammatory disease patients after 48 hrs by agar dilution method; format: functional; summary of the method: as §2
[4] = tested on: Peptoniphilus asaccharolyticus; assay: Antimicrobial activity against Peptoniphilus asaccharolyticus isolated from intra-abdominal infection and pelvic inflammatory disease patients after 48 hrs by agar dilution method; format: functional; summary of the method: as §2
Clostridioides difficile [5] = assay: Bactericidal activity against Clostridium difficile isolated from intra-abdominal infection and pelvic inflammatory disease patients assessed as bacterial killing at MIC after 24 hrs by time kill analysis; format: functional; summary of the method: as §3
Fusobacterium nucleatum [6] = assay: Bactericidal activity against beta lactamase-positive Fusobacterium nucleatum isolated from intra-abdominal infection and pelvic inflammatory disease patients assessed as bacterial killing at MIC after 24 hrs by time kill analysis; format: functional
Summary of the method: (§4)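 Anaerobic macrodilution time-kill. Inoculum from brucella blood plates, prepared and diluted in prereduced brucella broth inside the anaerobe chamber. Final 10^6 to 10^7 CFU/ml in prereduced brucella broth with 5% laked horse blood cells, 5 μg/ml hemin and 1 μg/ml vitamin K1. […] Shaken at 35°C for 48 h. Viable counts taken at 6, 12, 24 and 48 h. 99.9% kill taken as bactericidal.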

Anaerococcus tetradius = assay: Antimicrobial activity against Anaerococcus tetradius isolated from intra-abdominal infection and pelvic inflammatory disease patients after 48 hrs by agar dilution method; format: functional; summary of the method: as §2
[7] = tested on: Bacteroides thetaiotaomicron; assay: Bactericidal activity against beta lactamase-positive Bacteroides thetaiotaomicron isolated from intra-abdominal infection and pelvic inflammatory disease patients assessed as bacterial killing at 2 times MIC after 48 hrs by time kill analysis; format: functional; summary of the method: as §3
Phocaeicola vulgatus = assay: Antimicrobial activity against beta lactamase-positive Bacteroides vulgatus isolated from intra-abdominal infection and pelvic inflammatory disease patients after 48 hrs by agar dilution method; format: functional; summary of the method: as §2
Bacteroides fragilis [8] = assay: Bactericidal activity against beta lactamase-positive Bacteroides fragilis isolated from intra-abdominal infection and pelvic inflammatory disease patients assessed as bacterial killing at 2 times MIC after 48 hrs by time kill analysis; format: functional; summary of the method: as §3
Fusobacterium nucleatum [9] = assay: Antimicrobial activity against beta lactamase-positive Fusobacterium nucleatum isolated from intra-abdominal infection and pelvic inflammatory disease patients after 48 hrs by agar dilution method; format: functional; summary of the method: as §2
Bacteroides fragilis [10] = assay: Antimicrobial activity against beta lactamase-positive Bacteroides fragilis isolated from intra-abdominal infection and pelvic inflammatory disease patients after 48 hrs by time kill analysis; format: functional; summary of the method: as §1
Clostridium perfringens = assay: Antimicrobial activity against Clostridium perfringens isolated from intra-abdominal infection and pelvic inflammatory disease patients after 48 hrs by agar dilution method; format: functional
Summary of the method: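 CLSI agar dilution on brucella blood agar supplemented with laked sheep blood, hemin and vitamin K. Inoculum about 1 × 10^5 CFU/spot, applied by Steers replicator. Plates incubated 48 h at 35°C in an anaerobic glove box. MIC is the concentration giving marked growth reduction versus the anaerobic control plate. Standard QC strains included in each run.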

Finegoldia magna [11] = assay: Antimicrobial activity against Finegoldia magna isolated from intra-abdominal infection and pelvic inflammatory disease patients after 48 hrs by agar dilution method; format: functional; summary of the method: as §2
Finegoldia magna [12] = assay: Bactericidal activity against beta lactamase-positive Finegoldia magna isolated from intra-abdominal infection and pelvic inflammatory disease patients assessed as bacterial killing at 2 times MIC after 48 hrs by time kill analysis; format: functional; summary of the method: as §4
Fusobacterium varium = assay: Antimicrobial activity against Fusobacterium varium isolated from intra-abdominal infection and pelvic inflammatory disease patients after 48 hrs by agar dilution method; format: functional; summary of the method: as §2
Prevotella buccae = assay: Antimicrobial activity against beta lactamase-positive Prevotella buccae isolated from intra-abdominal infection and pelvic inflammatory disease patients after 48 hrs by agar dilution method; format: functional; conditions: Segatella buccae; summary of the method: as §2
Finegoldia magna [13] = assay: Bactericidal activity against beta lactamase-positive Finegoldia magna isolated from intra-abdominal infection and pelvic inflammatory disease patients assessed as 99.9% bacterial killing at 2 times MIC after 48 hrs by time kill analysis; format: functional, organism-based; summary of the method: as §3
Parvimonas micra = assay: Antimicrobial activity against Micromonas micros isolated from intra-abdominal infection and pelvic inflammatory disease patients after 48 hrs by agar dilution method; format: functional; summary of the method: as §2
[14] = tested on: Clostridium paraputrificum; assay: Antimicrobial activity against Clostridium paraputrificum isolated from intra-abdominal infection and pelvic inflammatory disease patients after 48 hrs by agar dilution method; format: functional; summary of the method: as §2
Fusobacterium nucleatum [15] = assay: Bactericidal activity against beta lactamase-positive Fusobacterium nucleatum isolated from intra-abdominal infection and pelvic inflammatory disease patients assessed as bacterial killing at 2 times MIC after 48 hrs by time kill analysis; format: functional; summary of the method: as §4
[16] = tested on: Enterocloster clostridioformis; assay: Antimicrobial activity against Clostridium clostridioforme isolated from intra-abdominal infection and pelvic inflammatory disease patients after 48 hrs by agar dilution method; format: functional; summary of the method: as §2
Prevotella disiens = assay: Antimicrobial activity against beta lactamase-positive Prevotella disiens isolated from intra-abdominal infection and pelvic inflammatory disease patients after 48 hrs by agar dilution method; format: functional; summary of the method: as §2
Clostridioides difficile [17] = assay: Bactericidal activity against Clostridium difficile isolated from intra-abdominal infection and pelvic inflammatory disease patients assessed as 99.9% bacterial killing at 2 times MIC after 48 hrs by time kill analysis; format: functional, organism-based; summary of the method: as §3
[18] = tested on: Bacteroides thetaiotaomicron; assay: Antimicrobial activity against beta lactamase-positive Bacteroides thetaiotaomicron isolated from intra-abdominal infection and pelvic inflammatory disease patients after 48 hrs by agar dilution method; format: functional; summary of the method: as §2
Thomasclavelia ramosa = assay: Antimicrobial activity against Clostridium ramosum isolated from intra-abdominal infection and pelvic inflammatory disease patients after 48 hrs by agar dilution method; format: functional; summary of the method: as §2
Prevotella intermedia [19] = assay: Antimicrobial activity against beta lactamase-positive Prevotella intermedia isolated from intra-abdominal infection and pelvic inflammatory disease patients after 48 hrs by time kill analysis; format: functional; summary of the method: as §1

## C[C@@H](O)[C@H]1C(=O)N2C(C(=O)O)=C(S[C@@H]3CN[C@H](CNS(N)(=O)=O)C3)[C@H](C)[C@H]12 [DORIPENEM]
Fusobacterium nucleatum [1]
  MIC: 0.016 µg/mL (≈ 0.038 µM)
Porphyromonas gingivalis
  MIC: ≤ 0.016 µg/mL
Clostridium cadaveris
  MIC: 0.03 µg/mL (≈ 0.0713 µM)
Clostridioides difficile [2]
  Activity: 99%
Prevotella intermedia [3]
  MIC50: 0.03 µg/mL (≈ 0.0713 µM)
  MIC90: 0.125 µg/mL (≈ 0.297 µM)
[4]
  MIC: ≤ 0.016 µg/mL
  MIC50: ≤ 0.016 µg/mL
  MIC90: 0.03 µg/mL (≈ 0.0713 µM)
Clostridioides difficile [5]
  Activity: 90%
Fusobacterium nucleatum [6]
  Activity: 90%
Anaerococcus tetradius
  MIC50: 0.03 µg/mL (≈ 0.0713 µM)
[7]
  Activity: 99%
Phocaeicola vulgatus
  MIC50: 0.25 µg/mL (≈ 0.595 µM)
  MIC90: 1 µg/mL (≈ 2.38 µM)
Bacteroides fragilis [8]
  Activity: 99%
Fusobacterium nucleatum [9]
  MIC: ≤ 0.016 µg/mL
  MIC50: ≤ 0.016 µg/mL
  MIC90: 0.03 µg/mL (≈ 0.0713 µM)
Bacteroides fragilis [10]
  MIC: 0.25 µg/mL (≈ 0.595 µM)
Clostridium perfringens
  MIC50: 0.03 µg/mL (≈ 0.0713 µM)
  MIC90: 0.03 µg/mL (≈ 0.0713 µM)
Finegoldia magna [11]
  MIC: 0.06 µg/mL (≈ 0.143 µM)
  MIC50: 0.06 µg/mL (≈ 0.143 µM)
  MIC90: 0.125 µg/mL (≈ 0.297 µM)
Finegoldia magna [12]
  Activity: 99%
Fusobacterium varium
  MIC50: 0.125 µg/mL (≈ 0.297 µM)
  MIC90: 0.125 µg/mL (≈ 0.297 µM)
Prevotella buccae
  MIC: 0.06 µg/mL (≈ 0.143 µM)
  MIC50: 0.06 µg/mL (≈ 0.143 µM)
  MIC90: 0.125 µg/mL (≈ 0.297 µM)
Finegoldia magna [13]
  Activity: inactive
Parvimonas micra
  MIC: ≤ 0.016 µg/mL
  MIC50: ≤ 0.016 µg/mL
  MIC90: 0.06 µg/mL (≈ 0.143 µM)
[14]
  MIC: 0.25 µg/mL (≈ 0.595 µM)
Fusobacterium nucleatum [15]
  Activity: 99%
[16]
  MIC: 1 µg/mL (≈ 2.38 µM)
Prevotella disiens
  MIC50: 0.06 µg/mL (≈ 0.143 µM)
  MIC90: 0.125 µg/mL (≈ 0.297 µM)
Clostridioides difficile [17]
  Activity: inactive
[18]
  MIC: 0.25 µg/mL (≈ 0.595 µM)
  MIC50: 0.25 µg/mL (≈ 0.595 µM)
  MIC90: 0.5 µg/mL (≈ 1.19 µM)
Thomasclavelia ramosa
  MIC: 0.5 µg/mL (≈ 1.19 µM)
  MIC50: 0.5 µg/mL (≈ 1.19 µM)
Prevotella intermedia [19]
  MIC: 0.06 µg/mL (≈ 0.143 µM)

## C[C@@H](O)[C@H]1C(=O)N2C(C(=O)O)=C(SCCNC=N)C[C@H]12 [IMIPENEM ANHYDROUS]
Fusobacterium nucleatum [1]
  MIC: 0.016 µg/mL (≈ 0.0534 µM)
Porphyromonas gingivalis
  MIC: ≤ 0.016 µg/mL
Clostridium cadaveris
  MIC: 0.125 µg/mL (≈ 0.418 µM)
Clostridioides difficile [2]
  Activity: 99%
Prevotella intermedia [3]
  MIC50: 0.03 µg/mL (≈ 0.1 µM)
  MIC90: 0.125 µg/mL (≈ 0.418 µM)
[4]
  MIC: ≤ 0.016 µg/mL
  MIC50: ≤ 0.016 µg/mL
  MIC90: 0.03 µg/mL (≈ 0.1 µM)
Clostridioides difficile [5]
  Activity: 90%
Fusobacterium nucleatum [6]
  Activity: 90%
Anaerococcus tetradius
  MIC50: 0.03 µg/mL (≈ 0.1 µM)
[7]
  Activity: 99%
Phocaeicola vulgatus
  MIC50: 0.5 µg/mL (≈ 1.67 µM)
  MIC90: 1 µg/mL (≈ 3.34 µM)
Bacteroides fragilis [8]
  Activity: 99%
Fusobacterium nucleatum [9]
  MIC50: 0.03 µg/mL (≈ 0.1 µM)
  MIC90: 0.03 µg/mL (≈ 0.1 µM)
Bacteroides fragilis [10]
  MIC: 0.06 µg/mL (≈ 0.2 µM)
Clostridium perfringens
  MIC50: 0.06 µg/mL (≈ 0.2 µM)
  MIC90: 0.125 µg/mL (≈ 0.418 µM)
Finegoldia magna [11]
  MIC50: 0.06 µg/mL (≈ 0.2 µM)
  MIC90: 0.06 µg/mL (≈ 0.2 µM)
Finegoldia magna [12]
  Activity: 99%
Fusobacterium varium
  MIC50: 1 µg/mL (≈ 3.34 µM)
  MIC90: 1 µg/mL (≈ 3.34 µM)
Prevotella buccae
  MIC: 0.03 µg/mL (≈ 0.1 µM)
  MIC50: 0.03 µg/mL (≈ 0.1 µM)
  MIC90: 0.03 µg/mL (≈ 0.1 µM)
Finegoldia magna [13]
  Activity: inactive
Parvimonas micra
  MIC: 0.03 µg/mL (≈ 0.1 µM)
  MIC50: 0.03 µg/mL (≈ 0.1 µM)
  MIC90: 0.06 µg/mL (≈ 0.2 µM)
[14]
  MIC: 0.5 µg/mL (≈ 1.67 µM)
Fusobacterium nucleatum [15]
  Activity: 99%
[16]
  MIC: 2 µg/mL (≈ 6.68 µM)
Prevotella disiens
  MIC: 0.03 µg/mL (≈ 0.1 µM)
  MIC50: 0.03 µg/mL (≈ 0.1 µM)
  MIC90: 0.125 µg/mL (≈ 0.418 µM)
Clostridioides difficile [17]
  Activity: inactive
[18]
  MIC: 0.25 µg/mL (≈ 0.835 µM)
  MIC50: 0.25 µg/mL (≈ 0.835 µM)
  MIC90: 0.5 µg/mL (≈ 1.67 µM)
Thomasclavelia ramosa
  MIC: 0.25 µg/mL (≈ 0.835 µM)
  MIC50: 0.25 µg/mL (≈ 0.835 µM)
Prevotella intermedia [19]
  MIC: 0.03 µg/mL (≈ 0.1 µM)
